procasp3 activ – activates human procaspase-3. P42574. recombinant procaspase-3 D3A, Ac-DEVD-pNA absorbance 405 nm. 330,000 tested, 0.11% active. activation, % at 8.5 µM. AID 463141;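 active = activation above the mean of all tested compounds plus 3 SD, cut at about 21% in these data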;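 also: 0% = DMSO alone and 100% = DMSO wells spiked with extra 5 µM PC-3 D3A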
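Assay system – Procaspase-3 D3A mutant · Benchmarks – DMSO low control, extra-enzyme high control · Technique – 405 nm absorbance of p-nitroaniline, reads at 0 and 120 min · Doses – 8.5 µM nominal · Measure – % activation between DMSO and enzyme-spiked controls · Also added – Ac-DEVD-pNA chromogenic peptide substrate · Schedule – 1 h compound preincubation, 2 h substrate hydrolysis at 25 °C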
proCasp7 act – counter-screen: procaspase-7 (human) activation; P55210; 330,000 tested, 0.093% active; recombinant procaspase-7, Ac-DEVD-pNA absorbance 405 nm; D23A/D198A/D206A triple mutant, cannot self-cleave; scale: DMSO 0, 5 µM enzyme 100; activation, % at 8.5 µM; AID 463210;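 active = percent activation above the screen-wide mean plus 3 SD, cut at about 25% in these data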
Target sequence (P55210 whole entry D23A/D198A/D206A): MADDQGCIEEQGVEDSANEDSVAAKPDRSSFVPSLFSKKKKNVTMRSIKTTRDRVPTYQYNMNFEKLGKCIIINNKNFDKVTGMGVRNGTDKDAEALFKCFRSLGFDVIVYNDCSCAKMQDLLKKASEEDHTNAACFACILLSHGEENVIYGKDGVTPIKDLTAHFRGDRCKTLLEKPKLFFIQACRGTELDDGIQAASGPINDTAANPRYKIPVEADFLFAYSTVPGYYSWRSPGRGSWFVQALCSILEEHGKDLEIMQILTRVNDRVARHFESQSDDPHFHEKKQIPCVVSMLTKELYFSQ
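Test system: Procaspase-7 triple mutant (PC-7 D3A). Also added: Ac-DEVD-pNA substrate, 400 µM as added. Schedule: 1 h enzyme–compound preincubation and 2 h substrate reaction, both 25 °C. Signal: p-Nitroaniline absorbance at 405 nm, read at 0 and 120 min. Control set: low DMSO alone, high DMSO plus 5 µM PC-7.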
LYPLA1 counter – LYPLA1 (human) inhibition in PME1 counter-screen. O75608. recombinant LYPLA1, FP-Rh probe fluorescence polarization. inhibition, % at 5.9 µM. 320,000 tested, 0.16% active. AID 2174;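 active = inhibition above the mean of all tested compounds plus 3 SD, set per campaign, cut at about 14% in these data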;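 also: inhibitors block serine hydrolase probe labeling of LYPLA1 so polarization falls; 0% = enzyme with DMSO and 100% = wells lacking LYPLA1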
PREPL inh – human PREPL enzyme inhibition. Q4J6C6. recombinant PREPL, fluorescence polarization activity-based probe. inhibition, % at 5.96 µM. 320,000 tested, 0.68% active. AID 2751; in the data active = inhibition above about 43%;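 also: 0% = enzyme with DMSO and 100% = wells lacking enzyme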
LYPLA2 inh – blocks human lysophospholipase 2, a PME1 counter-screen | O95372 | recombinant LYPLA2, FP-Rh probe fluorescence polarization | inhibition, % at 5.9 µM | 320,000 tested, 0.38% active;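 active = inhibition above the screen-wide mean plus 3 SD, limit set per campaign, cut at about 26% in these data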;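 also: 0% = LYPLA2 with DMSO and 100% = wells lacking LYPLA2 enzyme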
proCasp7 act trip – activates human procaspase-7, counter-screen for procaspase-3 activators; shares compounds with procasp3 activ; recombinant procaspase-7, Ac-DEVD-pNA absorbance; asp23/198/206-to-Ala mutant, cannot self-cleave; activation, % at 8.5 µM; 210 tested, under 10 active;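 active = mean activation above a set limit taken from an earlier procaspase-7 screen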;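 also: 0% = DMSO wells and 100% = DMSO plus 5 µM procaspase-7 enzyme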
proCasp3 confirm – confirmation of human procaspase-3 activators. shares compounds with procasp3 activ. recombinant PC-3 D3A, Ac-DEVD-pNA absorbance 405 nm; 100% is higher-enzyme control. activation, % at 8.5 µM. 210 tested, 10% active;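 active = mean activation above a set limit carried over from the earlier primary screen, cut at about 22% in these data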
* marks the source's active call; other numbers are inactive results; x = no result given. Rows were chosen to be rich in hits. Some 1% of all compounds tested hit in one or more screens of this group.

SMILES	procasp3 activ	proCasp7 act	LYPLA1 counter	PREPL inh	LYPLA2 inh	proCasp7 act trip	proCasp3 confirm
COc1ccc2nc(Nc3nc4cc5c(cc4s3)OCO5)sc2c1	68.9*	6.8	1.3	9.5	-0.2	-20.0	-14.1
COc1ccccc1/C=C1/C(=O)N(c2ccccc2)N=C1C	9.8	-3.7	-1.2	2.7	2.3	x	x
O=C(COC(=O)/C=C/c1cccc(Cl)c1)Nc1cccc(S(=O)(=O)NC2=NCCC2)c1	5.0	-0.9	-6.0	17.4	2.4	x	x
CCN(CC)CC#CC(OC)(c1ccccc1)c1ccccc1	6.8	8.1	0.6	4.5	8.2	x	x
COc1cc(OC)cc(C(=O)N[C@H](C(=O)OCC(=O)NC(=O)NC(C)(C)C)C(C)C)c1	-0.9	7.1	2.5	-2.9	-3.9	x	x
Cc1ccc(-c2cn(S(=O)(=O)c3cccc4nsnc34)nc2N)cc1	23.1*	-1.7	-2.0	3.6	1.6	1.6	0.6
Cc1c(O)ccc2c(CN3CCN(C/C=C/c4ccccc4)CC3)cc(=O)oc12	23.8*	22.8	11.4	-22.6	17.3	-19.9	-14.6
O=C(Nc1cccc(S(=O)(=O)Nc2ccccc2Cl)c1)c1ccc(Cl)nc1	-6.5	-2.7	-2.6	5.5	-9.3	x	x
Cc1ccccc1C(=O)N1CCC(C(=O)Nc2nc3ccc(F)cc3s2)CC1	23.4*	3.1	-4.0	25.7	-1.2	3.4	6.8
CC(C)c1ccc(C(=O)Nc2ccc(CN3CCOCC3)cc2)cc1	3.0	-5.6	-3.3	25.6	3.5	x	x
O=C(CSc1nnc(-c2ccc(S(=O)(=O)N3CCCC3)cc2)o1)NCC1CCCO1 (stereo not given)	3.1	1.5	0.5	-3.5	-3.7	x	x
O=C(CC1SCCNC1=O)Nc1cccc(C(F)(F)F)c1 (stereo not given)	67.2*	5.7	1.5	-5.8	8.5	1.2	3.7
CCC[C@@H](CN1CCC[C@H]1CN1C(N)=NC[C@@H]1Cc1ccccc1)N1C[C@@H](Cc2ccccc2)N(CCCC2CCCC2)C1=N	-2.7	-1.2	x	42.4	x	x	x
COc1ccccc1[C@@H]1C(c2cccc(C)c2)=NN(c2ccccc2)[C@H]1C(=O)N1CCOC1=O	24.2*	18.1	-1.5	8.1	-0.6	-22.4	-14.7
CCC(C)NC(=O)CNC(=O)c1nn(-c2ccc(OC)c(Cl)c2)c(=O)c2ccccc12 (stereo not given)	21.7*	2.6	2.0	-4.0	8.9	3.3	2.8
O=C1OCCN1C(=O)[C@H]1[C@H](c2ccc(Cl)cc2)C(c2ccc(F)cc2)=NN1c1ccc(Br)cc1	26.8*	16.1	x	x	x	-23.3	-13.2
Cc1c(CCC(=O)O)c(=O)oc2cc(O)ccc12	23.8*	20.7	-2.4	0.1	0.7	-20.8	-11.6
CCOC(=O)C1CCCN(C(=O)c2ccc(Cn3c(=S)[nH]c4cc(C(=O)OC)ccc4c3=O)cc2)C1 (stereo not given)	1.7	-3.9	0.5	1.0	6.6	x	x
COc1ccc(N=Cc2c(O)c3ccccc3oc2=O)cc1	8.9	11.5	-0.3	7.6	3.0	x	x
CCCCNC(=O)c1ccc(/C=C2\Oc3ccccc3N(C)C2=O)cc1	-5.1	-25.4	-6.7	-15.6	-11.0	x	x
CCc1nnc(NC(=O)CSc2nnc3c(C)cc4c(C)ccc(C)c4n23)s1	22.3*	-0.2	-1.8	-9.8	-1.6	3.0	3.8
CCn1c(NCc2cccc(OC)c2OC)nc2ccccc21	22.1*	17.5	2.7	1.7	4.5	4.2	1.7
Cc1nc(N)c(C#N)c(-c2cccnc2)c1-c1ccccc1	7.9	-0.5	-3.6	-5.2	1.0	x	x
O=C1C2C(c3ccccc3)=NN(c3ccccc3)C2C(=O)N1c1ccccc1 (stereo not given)	22.6*	24.9	-4.5	8.9	-2.3	35.6*	47.2*
c1cc(CNc2ccc(N3CCOCC3)cc2)ccn1	-8.1	-7.9	-2.5	21.7	4.4	x	x
Cc1nn(-c2cc(N3CCCC3)ccc2[N+](=O)[O-])c(=O)c2ccccc12	0.9	-2.5	6.8	12.7	9.5	x	x

Bioassay records (PubChem BioAssay)
